Screening results as filed in PubChem BioAssay.
pPAFAH inh: inhibitors of human plasma PAF acetylhydrolase (pPAFAH); inhibition, % at 3.39 µM; actives 1.5% (n = 330,000); AID 463082; recombinant pPAFAH, FP-rhodamine probe fluorescence polarization; Q13093;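 active = inhibition above the mean inhibition across the screen plus 3 SD, cut at about 25% in these data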;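 note: inhibitors block binding of the rhodamine activity-based probe so polarization drops; 0% = enzyme with DMSO and 100% = wells lacking pPAFAH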
Target sequence (Q13093 whole entry, looked up): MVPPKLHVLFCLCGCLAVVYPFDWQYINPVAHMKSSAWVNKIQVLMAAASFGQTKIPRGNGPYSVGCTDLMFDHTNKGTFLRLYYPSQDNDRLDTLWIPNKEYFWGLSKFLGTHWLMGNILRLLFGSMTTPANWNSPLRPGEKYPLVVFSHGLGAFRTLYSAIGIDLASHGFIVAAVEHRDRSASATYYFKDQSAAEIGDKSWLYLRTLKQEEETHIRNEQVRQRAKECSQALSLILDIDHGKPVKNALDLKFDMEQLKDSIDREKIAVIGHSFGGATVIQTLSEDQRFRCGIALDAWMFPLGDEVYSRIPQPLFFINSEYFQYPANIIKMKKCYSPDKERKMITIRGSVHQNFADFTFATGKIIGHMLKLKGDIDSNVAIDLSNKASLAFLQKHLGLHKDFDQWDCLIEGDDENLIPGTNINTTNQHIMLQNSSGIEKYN
PAFAH2 inh: inhibitors of human PAFAH2; Q99487; recombinant PAFAH2, FP-rhodamine activity probe, fluorescence polarization; inhibition, % at 3.39 µM; actives 0.99% (n = 340,000); AID 492956;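 active = inhibition above the mean over all tested compounds plus 3 SD, cut at about 30% in these data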;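 note: inhibitors block probe labeling of enzyme so polarization drops; 0% = enzyme with DMSO and 100% = wells lacking PAFAH2 protein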
VIM-2 inh: inhibitors of Pseudomonas aeruginosa VIM-2 metallo-beta-lactamase; inhibition, % at 5.6 µM; actives 0.89% (n = 290,000); AID 1527; purified VIM-2, nitrocefin hydrolysis, epi-absorbance fluorescence;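 active = inhibition above the mean of all tested compounds plus 3 SD, cutoff set per screening run, cut at about 7.5% in these data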;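 note: red hydrolysis product quenches plate fluorescence so inhibitors raise well fluorescence; 0% = enzyme with DMSO and 100% = DMSO without enzyme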
PAFAH1B3 inh: PAFAH1B3 (human) inhibition; Q15102; recombinant PAFAH1B3, FP-rhodamine probe, fluorescence polarization; inhibition, % at 3.39 µM; actives 0.28% (n = 340,000);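 active = inhibition above the screen-wide average of all tested compounds plus 3 SD, cut at about 25% in these data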;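 note: 0% = enzyme with DMSO only and 100% = wells lacking PAFAH1B3 protein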
IMP-1 inh: blocks Pseudomonas aeruginosa IMP-1 metallo-beta-lactamase. purified IMP-1, nitrocefin hydrolysis, epi-absorbance fluorescence. actives 0.45% (n = 290,000). inhibition, % at 5.6 µM;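 active = inhibition above the mean plus 3 SD of all compounds in the same screening run, cut at about 4.5% in these data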;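 note: 0% = IMP-1 with DMSO and 100% = DMSO wells lacking enzyme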
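System: purified IMP-1 / Input: IMP-1 dispensed at 0.2 nM / Medium: 50 mM HEPES pH 7.1, 50 µM ZnSO4, 0.05% Brij 35 / Timing: 15 min enzyme–compound preincubation, then 25 min nitrocefin reaction, 25 °C / Technique: plate fluorescence quenching by hydrolysis product, ex 480/em 530 nm / Repeats: singlicate testing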
PAFAH1B2 FP inh: blocks human PAF acetylhydrolase 1b catalytic subunit 2; P68402; inhibition, % at 3.39 µM; recombinant PAFAH1B2, FP-rhodamine activity probe, fluorescence polarization; actives 1.2% (n = 340,000);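 active = inhibition above the mean of all tested compounds plus 3 SD, cut at about 24% in these data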;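 note: 0% = enzyme with DMSO and 100% = wells lacking PAFAH1B2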
An asterisk follows results filed as active; x = not tested or not shown. Most compounds without a hit are left out; they make up all but 3.6% or so of the library.

SMILES	pPAFAH inh	PAFAH2 inh	VIM-2 inh	PAFAH1B3 inh	IMP-1 inh	PAFAH1B2 FP inh
CC(C)(C)c1ccc(C2=CC(c3ccccc3F)n3ncnc3N2)cc1 (configuration not stated)	24	1	x	16	x	48*
O=C(NCCc1ccc(Cl)cc1)C(=O)c1c[nH]c2ccccc12	9	-14	0	-7	0	28*
COc1cc([N+](=O)[O-])cc(/C=N/NC(=O)c2cc(C)nc3ccccc23)c1O	14	-9	-4	16	-3	-1
CSc1nc(NCC(C)O)c2c3c(sc2n1)CN(C)CC3 (configuration not stated)	4	0	5	7	-3	7
COc1cc(Cl)c(C)cc1NC(=O)CCN1C(=O)NC(C)(C)C1=O	x	1	x	-7	x	-4
COCCN(C(=O)CSc1nnc(-c2ccccc2F)o1)c1c(N)n(CC(C)C)c(=O)[nH]c1=O	-1	-3	x	-2	x	-3
Cc1cccc2sc(NNC(=O)c3cc(=O)c4ccccc4o3)nc12	27*	8	-1	12	-1	5
Cc1ccc(Cl)c2c(N=Nc3ccccc3)c(O)[nH]c12	x	0	7	5	4.6*	-3
CNC[C@H](CC1CCCCC1)NC[C@H](Cc1ccccc1)NCCC12CC3CC(CC(C3)C1)C2	-2	-3	2	16	16*	0
CC(C)C1Nc2c(O)cc(Cl)c([N+](=O)[O-])c2C2C=CCC21 (configuration not stated)	x	19	-1	-3	-3	42*
O=C(CSc1ccc(Cl)cc1)c1ccco1	29*	19	-1	0	0	21
COc1cc(C(=O)Nc2ccc(C(F)(F)F)cc2)ccc1OCC(=O)N1CCOCC1	x	-2	x	4	x	1
O=C(CNC(=O)c1ccccc1F)NCC(c1cccs1)N1CCOCC1 (configuration not stated)	5	-11	x	7	x	4
CCn1c(-c2ccc(C)cc2)n[nH]c1=S	3	6	-2	12	-3	6
Cc1cc2n(n1)C(c1ccc(N(C)C)cc1)Nc1ccccc1-2 (configuration not stated)	26*	5	0	10	-3	7
O=C(C/C=N\OCc1c(Cl)cccc1Cl)Oc1ccc(Cl)cc1Cl	2	3	-2	3	12*	2
Cc1ccc(SCCC(=O)OCC(=O)Nc2ccc(S(N)(=O)=O)cc2)cc1	12	-7	-2	-3	-5	24*
O=C(CC(C(=O)O)c1ccc(Cl)cc1)c1ccc(Br)cc1 (configuration not stated)	2	-17	1	4	-1	3
CN(Cc1ccccc1)C(=O)c1cccc(NC(=O)Cc2ccc(NC(=O)C3CCCN(C(=O)c4ccccc4)C3)cc2)c1 (configuration not stated)	x	-1	x	1	x	3
O=C(Nc1ccc(S(=O)(=O)N2CCCCC2)cc1)c1ccco1	5	5	-2	-5	-2	2
COC(=O)c1ccccc1NC(=O)c1cc(-c2ccc(C)cc2)on1	-3	4	-1	7	-5	1
O=C(Cc1ccccc1)Nc1cccc(N2C(=O)C=CC2=O)c1	10	-2	-3	4	1	-3
CN1CCN(c2nc(-c3ccc(Cl)cc3)cc(=O)[nH]2)CC1	5	-1	7	-3	-4	4
CCCOc1ccccc1OCC(=O)N1CCN(S(=O)(=O)c2ccc(Cl)cc2)CC1	2	-4	x	-1	x	25*
COc1cccc(/C=C2/SC(=S)N(CC(=O)NNC(=O)c3ccccc3OC)C2=O)c1	8	3	-3	4	1	3
SMILES	pPAFAH inh	PAFAH2 inh	VIM-2 inh	PAFAH1B3 inh	IMP-1 inh	PAFAH1B2 FP inh
CCCCn1c(CCn2nc(C)c(Br)c2C)n[nH]c1=S	2	3	8.1*	10	1	0
CC1(OC(=O)C2CCCC2)C(=O)C=C2C=C(c3ccsc3)N(CCCCO)C=C2C1=O (configuration not stated)	4	-1	x	14	x	5
CC(C)(C)OC(=O)C[C@H]1C/C=C\C[C@@H](CC(=O)NCCO)C(=O)NCCOC1=O	2	0	x	-3	x	9
COc1ccc(N2Cc3ccc(C(=O)N/N=C\c4ccc(O)cc4O)cc3C2)cc1	39*	x	-2	x	-4	x
COc1ccc(CCNC(=O)C2CCCN2S(=O)(=O)c2cccc3nsnc23)cc1OC (configuration not stated)	7	4	-1	5	-1	-2
COc1cnc(SC)nc1Nc1ccc(C#N)cc1	1	4	9.1*	12	-3	8
COc1ccc(CC(=O)NC2CCN(CC(=O)Nc3ccc4c(c3)OCCO4)CC2)cc1OC	6	2	-4	4	12*	5
CC1CCN(S(=O)(=O)c2ccc(NC(=O)c3ccncc3)cc2)CC1	-1	-3	-2	14	0	29*
Cc1ccc(CC2C(=O)N(c3ncccn3)C(=O)C2C)cc1 (configuration not stated)	6	11	1	9	4.9*	2
CC(=O)c1ccc(NC(=O)COC(=O)c2ccccc2Sc2ccccc2C#N)cc1	-1	8	-5	8	-2	0
O=C(O)c1ccccc1C(=O)NCCc1ccc(Cl)cc1	6	7	-4	14	-3	30*
CCOC(=O)c1ccc(NC(=S)N2CCCC(C(=O)N3CCCC3)C2)cc1 (configuration not stated)	32*	1	0	-1	-2	0
C=CCN(C(=O)Cc1cccs1)c1nc(-c2ccc(S(C)(=O)=O)cc2)cs1	22	3	1	1	5.3*	4
CC1(C)CC2CC(C)(CN2S(=O)(=O)c2cccc(C(=O)OCC(N)=O)c2)C1 (configuration not stated)	2	3	x	2	x	28*
O=C(N/N=C/c1ccc([N+](=O)[O-])o1)c1cc2ccccc2o1	30*	2	-2	11	-4	7
O=C(Cc1ccc(Cl)cc1)NNC1CC(=O)N(c2ccc3ccccc3c2)C1=O (configuration not stated)	5	-1	-4	5	-2	25*
Cc1ccccc1Cn1c(NC2CCCC2)nc2c1c(=O)[nH]c(=O)n2C	33*	5	-2	3	-2	2
CCCn1c(=N)c(S(=O)(=O)c2ccc(F)cc2)cc2c(=O)n3ccccc3nc21	2	12	8.9*	0	-4	5
CSc1nc(N2CCOCC2)c2sccc2n1	1	1	8.1*	-2	-1	-1
Cc1ccc(NC2=C([N+](=O)[O-])CS(=O)(=O)C2)cc1	20	3	-2	2	1	4
